The source made the active and inactive calls. The rule behind the calls is not given here.

The nature of data set [1]: Ratio of drug uptake in human U87MG cells to drug uptake in mouse 3T3 cells measured up to 4 hrs. Type of data set: ADME, cell-based.
Data set [2] relates to LN-229. Description: Cytotoxicity against human LN229 cells assessed as cell viability at 100 uM incubated for 24 hrs by WST-1 assay (reference value: 91 %). Type of data set: functional. The note with it: LN-229, 24 h, read-out: Activity. In general terms: Formazan colour is commonly taken as a measure of viable cells.
For data set [3], the system named is LN-229. Briefly: Effect on LAT-1 expression in human LN229 cells at 50 uM incubated for 2 hrs by Western blot analysis. Type of data set: functional, cell-based. The method, boiled down: (§1)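 Western blot for LAT-1 protein in the three cell lines after 2 h incubation with the derivatives. Primary antibodies: LAT-1 (1:2500) and α-tubulin (1:5000) as loading reference. Qualitative comparison of expression level.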
A general note: A western blot detects proteins with antibodies after separation by electrophoresis.

Data set [4] can be described thus: Aqueous solubility of compound. Type of data set: physicochemical. The following applies: buffer.
The nature of data set [5]: Cytotoxicity against mouse 3T3 cells assessed as cell viability incubated for 24 hrs by WST-1 assay (reference value: 57 %). Type of data set: cell-based. The following applies: NIH3T3 cells, read-out: Activity.
Data set [6] can be described thus: Ratio of drug uptake in human LN229 cells to drug uptake in mouse 3T3 cells measured at 1 hr. Type of data set: ADME, cell-based.
Data set [7] has as its system U-87 MG. Description: Cytotoxicity against human U87MG cells assessed as cell viability at 50 uM incubated for 1 hr followed by neutron irradiation for 3 mins by WST-1 assay. Type of data set: functional, cell-based. The note with it: U-87MG ATCC.
Data set [8] is described as follows: Ratio of drug uptake in human LN229 cells to drug uptake in mouse 3T3 cells measured up to 4 hrs. Type of data set: ADME, cell-based.
In data set [9] the test system is LN-229. Briefly: Cytotoxicity against human LN229 cells assessed as cell viability at 50 uM incubated for 1 hr followed by neutron irradiation for 3 mins by WST-1 assay. Type of data set: functional, cell-based.
Another data set concerns NIH3T3. Description: Downregulation of LAT-1 expression in mouse 3T3 cells at 50 uM incubated for 2 hrs by Western blot analysis. Type of data set: functional, cell-based. The essentials:
as §1

Data set [10] can be described thus: Drug uptake in human LN229 cells at 50 uM incubated for 1 hr by ICP-MS analysis. Type of data set: ADME, cell-based. The note with it: ln-229, 1 h.
The nature of data set [11]: Drug uptake in human U87MG cells at 50 uM incubated for 2 hrs by ICP-MS analysis. Type of data set: ADME, cell-based. The note with it: u-87mg atcc.
Data set [12] in a line: Drug uptake in human U87MG cells at 50 uM measured upto 4 hrs by ICP-MS analysis. Type of data set: ADME, cell-based. The note with it: u-87mg atcc. The essentials:
(§2)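 Cellular boron accumulation was measured by ICP-MS as boron concentration (ppm) at time points over the incubation, up to 4 h. Mouse 3T3 cells served as the normal reference for the tumor/normal (T/N) ratio.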

Data set [13] relates to U-87 MG. Briefly: Effect on LAT-1 expression in human U87MG cells at 50 uM incubated for 2 hrs by Western blot analysis. Type of data set: functional, cell-based. The note with it: U-87MG ATCC. The method, boiled down:
as §1

Data set [14] is described as follows: Drug uptake in human LN229 cells at 50 uM measured upto 4 hrs by ICP-MS analysis. Type of data set: ADME, cell-based. The note with it: ln-229, 4 h. The essentials: as §2
The subject of data set [15] is U-87 MG. Briefly: Cytotoxicity against human U87MG cells assessed as cell viability at 100 uM incubated for 24 hrs by WST-1 assay (reference value: 97 %). Type of data set: functional, U-87MG ATCC. The following applies: read-out: Activity.

With `COC(=O)C(Cc1cn(C(=O)OC(C)(C)C)c2ccc(B3OC(C)(C)C(C)(C)O3)cc12)N(C(=O)OC(C)(C)C)C(=O)OC(C)(C)C` (configuration not stated), the Ratio in [1] is on record as > 5; in data set [6], > 9.66; in [8], > 5. The viability at 100 µM worked out at 60.7% with LN-229 [2] and 67.4% in the data set on U-87 MG [15]. The result with LN-229 [3] and in the data set with U-87 MG [13] was inactive. For the same molecule, the solubility entry in [4] is on record as “Insoluble”. For the same molecule, the viability at 24 h in data set [5] came to 60.2%. The outcome in the data set on U-87 MG [7], with LN-229 [9] and in the data set on NIH3T3 was Active. For the same molecule, the Drug uptake in data set [10] is given as 450 ppm; in data set [11] it was 300 ppm; in data set [12], “Active”; in data set [14] it was “Active”.

For the molecule `COC(=O)C(Cc1c[nH]c2ccc(B3OC(C)(C)C(C)(C)O3)cc12)NC(C)=O` (configuration not stated), the values for the viability at 100 µM in the data set with LN-229 [2] and in the data set on U-87 MG [15] were 69.9% and 66.2%, respectively. The outcome in the data set with LN-229 [3] and in the data set on U-87 MG [13] was inactive. In addition, in [5], the viability at 24 h was 60.2%. Moreover, the result with NIH3T3 was Active. The Drug uptake result in [12] and in [14] was “Not Active” each time.

For `COC(=O)C(Cc1cn(C(=O)OC(C)(C)C)c2ccc(B3OC(C)(C)C(C)(C)O3)cc12)N(C(C)=O)C(=O)OC(C)(C)C` (configuration not stated), the figures for the viability at 100 µM in the data set with LN-229 [2] and in the data set with U-87 MG [15] were 70.8% and 70.2%, respectively. Also, in data set [4], the solubility result is “Insoluble”. The viability at 24 h in [5] was 63.6%. For the same molecule, the outcome with U-87 MG [7] and with LN-229 [9] was Active. Also, the Drug uptake in data set [11] is 300 ppm; in [12] it was “Active”; in data set [14], “Active”.

On to `N[C@@H](Cc1ccc(B(O)O)cc1)C(=O)O`, for which the viability at 100 µM in the data set on LN-229 [2] turned out to be 79.6%; in the data set on U-87 MG [15], 67%. The outcome with LN-229 [3] and in the data set with U-87 MG [13] was inactive. Further, in [5], the viability at 24 h was determined as 110%. For the same molecule, the Ratio in [6] is on record as 2.3. In addition, the outcome in the data set with U-87 MG [7], in the data set with LN-229 [9] and with NIH3T3 was Active. Besides, in data set [10], the Drug uptake is < 50 ppm.

As for `COC(=O)C(Cc1c(B2OC(C)(C)C(C)(C)O2)[nH]c2c(B3OC(C)(C)C(C)(C)O3)cccc12)N=[N+]=[N-]` (configuration not stated), the figures for the viability at 100 µM with LN-229 [2] and in the data set with U-87 MG [15] were 57.2% and 61.3%, respectively. Moreover, the viability at 24 h in data set [5] came out at 66.6%.

With `COC(=O)C(Cc1cn(C(=O)OC(C)(C)C)c2cc(B3OC(C)(C)C(C)(C)O3)ccc12)N(C(=O)OC(C)(C)C)C(=O)OC(C)(C)C` (configuration not stated), the Ratio in data set [1] and in [8] was > 5 in each case. Moreover, the viability at 100 µM was 53.2% in the data set on LN-229 [2] and 60.1% in the data set on U-87 MG [15]. Further, the outcome in the data set on LN-229 [3] and in the data set on U-87 MG [13] was inactive. Also, the solubility result in data set [4] is recorded as “Insoluble”. Moreover, the viability at 24 h in data set [5] was 63.6%. Further, the result with U-87 MG [7], with LN-229 [9] and in the data set on NIH3T3 was Active. Moreover, the Drug uptake in data set [12] and in [14] was 300 ppm in each case.

In the case of `COC(=O)C(N)Cc1c[nH]c2ccc(B3OC(C)(C)C(C)(C)O3)cc12` (configuration not stated), the viability at 100 µM in the data set on LN-229 [2] came to 67.3%; in the data set with U-87 MG [15], 65.8%. Moreover, the outcome in the data set with LN-229 [3] and with U-87 MG [13] was inactive. In addition, in [5], the viability at 24 h turned out to be 53%. Besides, the result in the data set with NIH3T3 was Active. Moreover, the Drug uptake result in data set [12] and in data set [14] was “Not Active” in each case.

For the origin of these results see ChEMBL document CHEMBL4342515, “Boron Accumulation in Brain Tumor Cells through Boc-Protected Tryptophan as a Carrier for Boron Neutron Capture Therapy” (ACS Med Chem Lett, 2020).
